In ChEMBL document CHEMBL1135752, “Pyrazolopyrimidine-2,4-dione sulfonamides: novel and selective calcitonin inducers” (J Med Chem, 2002):

biological target: T1, Phosphodiesterase 4 (Homo sapiens, UniProt P27815+Q08499+Q07343+Q08493); assay: Inhibition of phosphodiesterase 4 (PDE4); assay type: protein assay; details: not given

Row | SMILES | IC50 [µM]
1 | CCCCn1c(=O)c2cn(S(=O)(=O)CCCCl)nc2n(CCCC)c1=O | 4.9
2 | CCCCn1c(=O)c2nn(S(=O)(=O)CCCCl)cc2n(CCCC)c1=O | 4.9

test system: not listed separately; assay: Increased transcription of human calcitonin luciferase reporter gene at 30 uM; assay type: functional; details: not given
How it was run: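 Luciferase reporter gene under control of the human calcitonin gene/promoter, used to measure transcription activation. Compound tested at 30 µM. Read-out is the transcription activation ratio: luciferase activity with compound divided by luciferase activity in untreated control.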

Row | SMILES | CT-luci TAR [T/C]
3 | CCCCn1c(=O)c2cn(S(=O)(=O)c3ccccc3C#N)nc2n(CCCC)c1=O | 3.6
4 | CCCCn1c(=O)c2cn(S(=O)(=O)c3cccc4cccnc34)nc2n(CCCC)c1=O | 2.9
5 | CCCCn1c(=O)c2cn(S(=O)(=O)CCCCl)nc2n(CCCC)c1=O | 1.9
6 | CCCCn1c(=O)c2cn(S(C)(=O)=O)nc2n(CCCC)c1=O | 1.8
7 | CCCCn1c(=O)c2nn(S(=O)(=O)c3ccc4ccccc4c3)cc2n(CCCC)c1=O | 1.8
8 | CCCCn1c(=O)c2nn(S(=O)(=O)c3cc(Cl)c(Cl)s3)cc2n(CCCC)c1=O | 1.7
9 | CCCCn1c(=O)c2cn(S(=O)(=O)c3cc(Cl)c(Cl)s3)nc2n(CCCC)c1=O | 3.2
10 | CCCCn1c(=O)c2nn(S(=O)(=O)c3cccc4cccnc34)cc2n(CCCC)c1=O | 2.2
11 | CCCCn1c(=O)c2nn(S(=O)(=O)CCCCl)cc2n(CCCC)c1=O | 1.3
12 | CCCCn1c(=O)c2nn(S(C)(=O)=O)cc2n(CCCC)c1=O | 2.1
13 | CCCCn1c(=O)c2cn(S(=O)(=O)Cc3ccccc3)nc2n(CCCC)c1=O | 2
14 | CCCCn1c(=O)c2nn(S(=O)(=O)c3cccc(C(F)(F)F)c3)cc2n(CCCC)c1=O | 1.8
15 | CCCCn1c(=O)c2nn(S(=O)(=O)c3ccc(C(C)(C)C)cc3)cc2n(CCCC)c1=O | 2.3
16 | CCCCn1c(=O)c2cn(S(=O)(=O)c3ccc(C(C)(C)C)cc3)nc2n(CCCC)c1=O | 2.6
17 | CCCCn1c(=O)c2nn(S(=O)(=O)Cc3ccccc3)cc2n(CCCC)c1=O | 1.5
18 | CCCCn1c(=O)c2c(ncn2CC(C)=O)n(CCCC)c1=O | 2.1

test system: not listed separately; assay: Ability to increase Human calcitonin secretion; assay type: functional; details: not given
How it was run: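 Calcitonin secretion assay with radioimmunoassay read-out, measuring the rise in cellular levels and secretion of human CT. Compound tested at 30 µM. Value is the ratio of secretion with compound to secretion in untreated control; average precision error reported as 10-33%.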

Row | SMILES | CTS increase
19 | CCCCn1c(=O)c2cn(S(=O)(=O)c3ccccc3C#N)nc2n(CCCC)c1=O | 3.4
20 | CCCCn1c(=O)c2cn(S(=O)(=O)c3cccc4cccnc34)nc2n(CCCC)c1=O | 4.8
21 | CCCCn1c(=O)c2cn(S(=O)(=O)CCCCl)nc2n(CCCC)c1=O | 2.7
22 | CCCCn1c(=O)c2cn(S(C)(=O)=O)nc2n(CCCC)c1=O | 3.9
23 | CCCCn1c(=O)c2nn(S(=O)(=O)c3ccc4ccccc4c3)cc2n(CCCC)c1=O | 4.9
24 | CCCCn1c(=O)c2nn(S(=O)(=O)c3cc(Cl)c(Cl)s3)cc2n(CCCC)c1=O | 3.4
25 | CCCCn1c(=O)c2cn(S(=O)(=O)c3cc(Cl)c(Cl)s3)nc2n(CCCC)c1=O | 3
26 | CCCCn1c(=O)c2nn(S(=O)(=O)c3cccc4cccnc34)cc2n(CCCC)c1=O | 3.8
27 | CCCCn1c(=O)c2nn(S(=O)(=O)CCCCl)cc2n(CCCC)c1=O | 4.4
28 | CCCCn1c(=O)c2nn(S(C)(=O)=O)cc2n(CCCC)c1=O | 0.9
29 | CCCCn1c(=O)c2cn(S(=O)(=O)Cc3ccccc3)nc2n(CCCC)c1=O | 3.4
30 | CCCCn1c(=O)c2nn(S(=O)(=O)c3cccc(C(F)(F)F)c3)cc2n(CCCC)c1=O | 3.8
31 | CCCCn1c(=O)c2nn(S(=O)(=O)c3ccc(C(C)(C)C)cc3)cc2n(CCCC)c1=O | 4.5
32 | CCCCn1c(=O)c2cn(S(=O)(=O)c3ccc(C(C)(C)C)cc3)nc2n(CCCC)c1=O | 2.9
33 | CCCCn1c(=O)c2nn(S(=O)(=O)Cc3ccccc3)cc2n(CCCC)c1=O | 2.6
34 | CCCCn1c(=O)c2c(ncn2CC(C)=O)n(CCCC)c1=O | 3.5

biological target: T1, Phosphodiesterase 4; assay: Percent Rolipram activity of a standard U937 cell phosphodiesterase 4 (PDE4) enzyme assay at 30 uM of compound; assay type: cell-based; details: U-937
How it was run: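 U937 cell PDE4 enzyme assay with compound at 30 µM. Activity is scaled and reported as percent of rolipram activity.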

Row | SMILES | Activity [%]
35 | CCCCn1c(=O)c2cn(S(=O)(=O)c3ccccc3C#N)nc2n(CCCC)c1=O | 32
36 | CCCCn1c(=O)c2cn(S(=O)(=O)c3cccc4cccnc34)nc2n(CCCC)c1=O | 96
37 | CCCCn1c(=O)c2cn(S(=O)(=O)CCCCl)nc2n(CCCC)c1=O | 66
38 | CCCCn1c(=O)c2cn(S(C)(=O)=O)nc2n(CCCC)c1=O | 93
39 | CCCCn1c(=O)c2nn(S(=O)(=O)c3ccc4ccccc4c3)cc2n(CCCC)c1=O | 66
40 | CCCCn1c(=O)c2nn(S(=O)(=O)c3cc(Cl)c(Cl)s3)cc2n(CCCC)c1=O | 59
41 | CCCCn1c(=O)c2cn(S(=O)(=O)c3cc(Cl)c(Cl)s3)nc2n(CCCC)c1=O | 16
42 | CCCCn1c(=O)c2nn(S(=O)(=O)c3cccc4cccnc34)cc2n(CCCC)c1=O | 59
43 | CCCCn1c(=O)c2nn(S(=O)(=O)CCCCl)cc2n(CCCC)c1=O | 69
44 | CCCCn1c(=O)c2nn(S(C)(=O)=O)cc2n(CCCC)c1=O | 60
45 | CCCCn1c(=O)c2cn(S(=O)(=O)Cc3ccccc3)nc2n(CCCC)c1=O | 52
46 | CCCCn1c(=O)c2nn(S(=O)(=O)c3cccc(C(F)(F)F)c3)cc2n(CCCC)c1=O | 32
47 | CCCCn1c(=O)c2nn(S(=O)(=O)c3ccc(C(C)(C)C)cc3)cc2n(CCCC)c1=O | 37
48 | CCCCn1c(=O)c2cn(S(=O)(=O)c3ccc(C(C)(C)C)cc3)nc2n(CCCC)c1=O | 57
49 | CCCCn1c(=O)c2nn(S(=O)(=O)Cc3ccccc3)cc2n(CCCC)c1=O | 65
50 | CCCCn1c(=O)c2c(ncn2CC(C)=O)n(CCCC)c1=O | 100
